High-throughput results deposited in PubChem BioAssay by several laboratories.
A selection: hits, their analogues and other compounds. The true share with any hit is near 2.8%.
HCT116 PTEN-null: PTEN-deleted cell growth suppression; HCT116 PTEN-null viability, CellTiter-Glo, 60 h; stronger effect = lower value; viability, % at 10 µM; hit rate 1.2% among 140,000; AID 827;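 active means viability at or below a set limit, 4 SD under the median of all tested compounds, cut at about 3.7% in these data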;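 further: PTEN knockout HCT116 line with beta catenin targeted HCT116 as companion control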
bCat KO growth: beta-catenin-lacking colon tumor cell growth suppression | hit rate 1.5% among 140,000 | viability, % at 10 µM | HCT116 beta-catenin knockout viability, CellTiter-Glo, 60 h; stronger effect = lower value;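 active means viability at or under a set limit, the compound median less 4 SD, cut at about 6% in these data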;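 further: 0% = Hyamine 1622 control at 20 µM and 100% = untreated cell control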
SDO1 yeast rescue: restores growth of sdo1-depleted yeast; z-score at 10 µM; S. cerevisiae sdo1-depleted JHY4D growth rescue, OD600 30 h; stronger effect = higher value; pdr5 snq2 efflux-pump mutant strain; hit rate 0.21% among 140,000;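 active means z-score above 3 at both the 24 hr and the 30 hr optical density reads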;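 further: z-score against mean and SD of all compound wells on the same plate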
Yeast lifespan up: extends the lifespan of yeast; hit rate 0.68% among 130,000; inhibition of the nicotinamide effect, % at 10 µM; AID 775; S. cerevisiae growth with nicotinamide, OD615; deaD strain in restrictive glucose medium;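 active means inhibition above a set limit, placed 3 SD over the median of all compounds, cut at about 26% in these data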;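 further: 0% = nicotinamide-treated wells and 100% = cells grown without nicotinamide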
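Assay system: DeaD-strain S. cerevisiae. Medium: CSMM-D glucose medium, restrictive. Reagent: nicotinamide, 1.5 mM, co-present with compound. Compound: 10 µM single point, 0.25% DMSO. Schedule: culture preincubation 4 h, compound exposure 48 h, both 30 °C. Detection: absorbance at 615 nm.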
BB579 growth dn: yeast BB579 growth reduction in restrictive medium | hit rate 0.51% among 140,000 | AID 804 | S. cerevisiae BB579 growth, OD615, 48 h | inhibition, % at 10 µM;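 active means inhibition above a set limit, 3 SD over the mean compound inhibition, cut at about 44% in these data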
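Test system: S. cerevisiae DeaD strain BB579 yeast; Medium: restrictive CSMM-D medium; Compound: one dose, 10 µM compound with 0.25% DMSO; Incubation: 4 h cell preincubation, 48 h compound exposure, 30 °C humidified; Signal: OD at 615 nm; Benchmarks: amphotericin B at 10 µg/mL as positive control.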
* hit, by the source's call; · = no result given; + = active, no number.

SMILES | HCT116 PTEN-null | bCat KO growth | SDO1 yeast rescue | Yeast lifespan up | BB579 growth dn
CCN1/C(=C/c2ccc3cc(C)ccc3[n+]2CC)Sc2ccccc21 | 1.3* | 1.2* | -2 | -11 | 98*
CCN(CC)S(=O)(=O)c1ccc(N2CCOCC2)c(NC(=O)CCC2CCCCC2)c1 | 83 | 81 | -0.24 | 3 | -30
Nc1c(C(=O)Nc2nc3ccccc3s2)sc2nc(-c3cccs3)ccc12 | 0.1* | -0.1* | -1.3 | -7 | -56
O=c1oc2ccccc2nc1/C=C(O)/C=C\c1ccccc1 | 69 | 64 | -0.86 | 25 | -15
CCCCCCCC(=O)N/N=C/c1ccc(Br)cc1 | 94 | 90 | -1.6 | -10 | -12
COc1nc(C)nc(NC(=O)NS(=O)(=O)c2ccc(C)cc2)n1 | 93 | 88 | 0.77 | 0 | -42
CC1=C(C(=O)Nc2ccccc2C)C(c2ccc(C)o2)n2c(s/c(=C/c3ccccc3)c2=O)=N1 (stereo not drawn) | 46 | 1.1* | -1.4 | -3 | -36
Cc1c(O)c(S(=O)(=O)c2ccccc2)c(=O)n(-c2ccccc2)c1-c1ccccc1 | 91 | 99 | 1.2 | 26 | -52
COc1cc2c(cc1OC)C(/C(C#N)=N\O)=NC(C)(C)C2 | 88 | 94 | -0.48 | 1 | -6
O=c1cnn([C@@H]2O[C@H](CO)[C@@H](O)[C@H]2O)c(=O)[nH]1 | 73 | 62 | 0.67 | 12 | 44*
CN1CCc2c(sc3ncn4nc(-c5ccccc5O)nc4c23)C1 | 0.7* | 0.8* | 2.2 | -17 | 1
CC(C)n1c(=O)c2c(O)cc(=O)oc2c2ccccc21 | 80 | 91 | -0.75 | 63* | -8
COc1ccc(-c2oc(NC(=O)CCl)c(C#N)c2-c2ccc(OC)cc2)cc1 | 6 | 5.8* | -2.7 | -5 | -34
Cc1ccc(C(=O)N(c2ccccc2)C2CC(C)N(C(=O)c3ccco3)c3ccccc32)cc1 (stereo not drawn) | 65 | 58 | -0.07 | 34* | -12
CC(C)(CO)NCC(=O)Nc1cc(C(F)(F)F)cc(NC(=O)CNC(C)(C)CO)c1Cl | 86 | 89 | 0.26 | 4 | -22
C=CCn1c(C)cc(C(=O)COc2ncnc3sccc23)c1C | 67 | 70 | -0.91 | 44* | -21
CCNC(=O)CN(C1CCCCC1)S(C)(=O)=O | 103 | 93 | -0.35 | 2 | -21
Cc1ccc(NC(=O)N(Cc2nc3ccccc3c(=O)[nH]2)Cc2cccs2)cc1 | 54 | 62 | -1 | -6 | -9
O=S(=O)(Nc1nc2ccccc2[nH]1)c1ccccc1 | 101 | 98 | 1 | 1 | -22
N#Cc1nc(-c2ccco2)oc1NCCCn1ccnc1 | 93 | 98 | 0.24 | -8 | -39
CCCCOC(=O)Cn1c(=O)c2c(nc(Br)n2Cc2ccccc2)n(C)c1=O | 75 | 81 | -0.84 | 23 | -34
C=CCN1C(=O)C(Cc2ccc(OCC)cc2)S/C1=N\N=C\c1cccs1 (stereo not drawn) | 84 | 85 | -0.1 | 30* | -44
CCOC(=O)c1c(C)[nH]c(=S)c(C#N)c1-c1ccc(Cl)cc1 | 94 | 101 | 1.2 | 2 | 13
Cc1ccc(-n2[nH]c(C)c(/C=N/c3ccccn3)c2=O)cc1 | 58 | 55 | 0.68 | -11 | -52
CCOc1ccccc1C(=O)N(Cc1cccs1)C1CCS(=O)(=O)C1 (stereo not drawn) | 96 | 102 | 0.82 | -4 | -5
SMILES | HCT116 PTEN-null | bCat KO growth | SDO1 yeast rescue | Yeast lifespan up | BB579 growth dn
CSc1ccc(CN(C)CC(=O)Nc2ccc(C)cc2Br)cc1 | 76 | 71 | -0.54 | -2 | -9
CCC(C)N(NC(C)=O)c1nc(Cl)nc(NC(C)(C)C)n1 (stereo not drawn) | 97 | 94 | 1 | -3 | -1
COc1ccc(/C=C2\CCCC(C(=O)C(F)(F)F)=C2O)cc1 | 88 | 82 | 2 | -8 | -48
CN(C)S(=O)(=O)c1ccc2nc(NC(=O)c3cccnc3)sc2c1 | 92 | 93 | -0.45 | -8 | -44
CCS(=O)(=O)CCSc1nc2ccccc2s1 | 103 | 99 | 0.15 | -10 | 0
Cc1ncsc1CCOC(=O)C1C2CC3CC(C2)CC1C3 (stereo not drawn) | 76 | 85 | -0.49 | 21 | -7
COc1ccccc1CNC(=O)c1c(N)n(CCCN2CCOCC2)c2nc3ccccc3nc12 | 8 | 11 | -2.8 | -17 | 20
Cc1ccc2nc(NC(=O)/C=C/c3ccc4c(c3)OCO4)sc2c1 | 1.2* | 8 | 0.3 | -3 | -15
CCOC(=O)c1cccc(C(=O)OCC)n1 | 48 | 46 | 0.5 | -20 | -45
Cc1nn(Cc2c(Cl)cccc2Cl)c(C)c1NC(=O)c1cn(-c2ccccc2)nc1-c1ccccc1 | 0.5* | 0.6* | -0.9 | -2 | -3
Cc1ccnc(N2CCC(C(=O)NNC(=O)COc3cccc4ccccc34)CC2)n1 | 97 | 107 | -0.78 | -2 | -3
Cc1ccc(C)c(OCC(=O)N/N=C/c2c(C)nn(-c3ccccc3)c2Cl)c1C | 1.8* | 2.1* | -0.19 | -1 | -43
Cc1cc[n+](C2=C([O-])c3ccccc3C(=O)/C2=N\S(=O)(=O)c2cccs2)cc1C | 1.8* | 1.6* | 0.2 | 1 | -31
O=C(NNC(=S)NC(=O)c1cccs1)c1ccc(NC(=O)c2ccccc2)cc1 | 23 | 27 | 0.45 | 1 | -26
Cc1ccc(Nc2nc(N/N=C/c3c[nH]c4ccccc34)nc(N3CCOCC3)n2)cc1 | 2.8* | 5.1* | 1 | -6 | -29
COC(=O)[C@@]1(Cc2ccccc2)[C@@H]2C(=CC(=O)[C@H]2CC(=O)C(=O)N(C)C)CN1C(=O)c1ccccc1 | 1.7* | 2.4* | -0.78 | 1 | -35
CC(=O)Nc1ccc(S(=O)(=O)N2CCN(C(=O)c3cccnc3)CC2)cc1 | 99 | 87 | 0.05 | 8 | -12
CCOC(=O)c1sc(NC(=O)Nc2ccc(Cl)cc2)cc1C | 5 | 5.2* | -2 | -8 | -30
O=C1C=C(c2ccccc2)C(=O)N1Nc1ccccc1 | 102 | 100 | -1.9 | 5 | 44*
C/C(=N\Nc1ccc(Cl)c(Cl)c1)c1ccc(-n2ccnc2)cc1 | 68 | 75 | -1.4 | -10 | 95*
COc1ccccc1-c1cc(C(F)(F)F)nc(S(=O)(=O)CCCC(=O)NC(C)C)n1 | 4 | 6.0* | 0.63 | -10 | -31
COc1c(Cl)cnn(-c2ccc(C)cc2)c1=O | 1.1* | 1.2* | 1.4 | -9 | -20
Cc1cccc(Nc2nc(N)c([N+](=O)[O-])c(N3CCCC(C)C3)n2)c1 (stereo not drawn) | 2.8* | 9 | -1.6 | -12 | 43
CCC(=O)OCCNc1cc(Sc2nc3ccccc3[nH]2)c2nonc2c1[N+](=O)[O-] | 1.5* | 1.7* | 1.1 | 1 | -11
O=S(=O)(Nc1ccc(-c2nc3cccnc3s2)cc1)c1cccs1 | 92 | 98 | -0.11 | -5 | -16
